Laboratory results reported in publication PMC5771089 (Theranostics, 2018).

Columns and labels:
[1] = target: biotinylated BSA (serum albumin) (Bos taurus, UniProt P02769); assay: Kinetic binding assay by biolayer interferometry; set-up: species or system bovine
Summary of the method: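 Biolayer interferometry on streptavidin biosensors. Steps: PBS baseline 60 s; biotin-BSA load (1 µg/mL) 600 s; PBS 60 s; biocytin quench (1 µg/mL) 180 s; PBS 60 s; test compound association 600 s; dissociation 600 s. Nonspecific signal subtracted, taken from BSA-loaded sensor in buffer alone and blank sensor with analyte.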

[2] = test system: HCT116/SSTR2 (SSTR2+) and HCT116 (SSTR2-) cells; assay: Cell uptake/internalization; format: cell-based, human
Summary of the method: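 HCT116/SSTR2 (transfected) and parental HCT116 cells grown in McCoy's 5A with 10% FBS at 37 °C, 5% CO2. 10^5 cells/well plated 24 h ahead, PBS-washed, then given 18.5 KBq/well 86Y-labelled tracer in 0.5 mL medium with 1% (w/v) HSA. At each time point: PBS wash, then 0.1 M NaOH lysis. For internalized fraction, surface tracer stripped first with 1 min glycine 50 mM/NaCl 100 mM, pH 2.8. Gamma-counted as % of added activity; triplicates; blocking at 24 h.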

[3] = test system: HCT116/SSTR2 tumor xenografts; assay: In vivo PET in HCT116/SSTR2 xenografts; set-up: species or system mouse

biotinylated BSA (serum albumin), sequence (P02769 25-607): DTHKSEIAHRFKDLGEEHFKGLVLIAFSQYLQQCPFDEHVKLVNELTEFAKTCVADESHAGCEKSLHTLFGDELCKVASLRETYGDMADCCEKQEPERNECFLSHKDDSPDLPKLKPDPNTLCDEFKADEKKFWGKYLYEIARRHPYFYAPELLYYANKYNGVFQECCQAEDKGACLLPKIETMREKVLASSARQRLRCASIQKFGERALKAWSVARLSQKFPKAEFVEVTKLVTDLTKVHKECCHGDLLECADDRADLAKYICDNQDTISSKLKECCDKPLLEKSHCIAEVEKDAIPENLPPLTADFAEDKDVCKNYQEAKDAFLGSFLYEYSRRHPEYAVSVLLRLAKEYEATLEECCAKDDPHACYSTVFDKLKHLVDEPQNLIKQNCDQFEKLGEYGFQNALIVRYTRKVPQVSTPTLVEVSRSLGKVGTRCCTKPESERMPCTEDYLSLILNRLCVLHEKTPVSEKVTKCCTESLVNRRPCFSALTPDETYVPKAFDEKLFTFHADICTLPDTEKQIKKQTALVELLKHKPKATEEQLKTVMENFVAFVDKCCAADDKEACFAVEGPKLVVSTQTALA

Kd [1] [µM] | Compound | Cell uptake (percent of added radioactivity) ([2]; HCT116/SSTR2 cells, 24 h, 18.5 KBq/well, medium with 1% (w/v) HSA, triplicate) [%] | Uptake/internalization in SSTR2 positive vs SSTR2 negative cells ([2]; HCT116/SSTR2 vs HCT116, 1% HSA, p < 0.001) | Amount retained in the blood compared to ^86Y-TATE ([3]; 1 h p.i., PET quantification) [fold] | Tumor exposure to the radioisotope (AUC) compared to ^86Y-TATE ([3]; AUC of tumor radioactivity over time, non-decay corrected data) | Increase of half-life in the blood compared to ^86Y-TATE ([3]; PET quantification, i.v. 0.92 MBq (4 nmol)) [fold]
4.8 | Cc1cc(-c2ccc(NC(=O)[C@H](CCCCNC(=O)CCN3C(=O)CC(SCC(=O)N[C@H](Cc4ccccc4)C(=O)N[C@H]4CSSC[C@@H](C(=O)N[C@H](C(=O)O)[C@@H](C)O)NC(=O)[C@H]([C@@H](C)O)NC(=O)[C@H](CCCCN)NC(=O)[C@@H](Cc5c[nH]c6ccccc56)NC(=O)[C@H](Cc5ccc(O)cc5)NC4=O)C3=O)NC(=O)CN3CCN(CC(=O)O)CCN(CC(=O)O)CCN(CC(=O)O)CC3)c(C)c2)ccc1N=Nc1ccc2c(S(=O)(=O)O)cc(S(=O)(=O)O)c(N)c2c1O (stereo partly drawn) [EB-TATE] |  |  |  |  | 
 | Cc1cc(-c2ccc(NC(=O)[C@H](CCCCNC(=O)CCN3C(=O)CC(SCC(=O)N[C@H](Cc4ccccc4)C(=O)N[C@H]4CSSC[C@@H](C(=O)N[C@H](C(=O)O)[C@@H](C)O)NC(=O)[C@H]([C@@H](C)O)NC(=O)[C@H](CCCCN)NC(=O)[C@@H](Cc5c[nH]c6ccccc56)NC(=O)[C@H](Cc5ccc(O)cc5)NC4=O)C3=O)NC(=O)CN3CCN(CC(=O)O)CCN(CC(=O)O)CCN(CC(=O)O)CC3)c(C)c2)ccc1N=Nc1ccc2c(S(=O)(=O)O)cc(S(=O)(=O)O)c(N)c2c1O (stereo partly drawn) [^86Y-EB-TATE, metal not drawn] | 12.05±0.67 | significantly higher | 4 | approximately 6 fold | 2
